From ChEMBL document CHEMBL4732185, “Synthesis, biological evaluation and structure-activity relationship of novel dichloroacetophenones targeting pyruvate dehydrogenase kinases with potent anticancer activity” (Eur J Med Chem, 2021)
Calls of active or inactive are those of the source. No cut-off for these calls is given here.

Tests used:
MCF7 [1] = test: Antiproliferative activity against human MCF7 cells assessed as growth inhibition at 1 uM after 72 hrs by MTT assay relative to control; assay type: functional; conditions: for inhibition of growth at 1 µM: read-out: GI
In short: (§1)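 Single-concentration MTT screen on MCF-7 and A549 cells grown in DMEM + 10% FBS. Cells at 3000–6000/well, cultured overnight, then given compound in buffer with 1% DMSO for 72 h. MTT (0.5 mg/mL) added for 4 h, formazan dissolved in DMSO, A570 read. Percent inhibition reported as the average ± S.D. of three independent measurements.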

Homo sapiens = species: Homo sapiens; test: Inhibition of PDK (unknown origin) using RYHGHSMSDP as substrate at 1 uM after 30 mins by Kinase-Glo luminescent assay
MCF7 [2] = test: Antiproliferative activity against human MCF7 cells assessed as growth inhibition at 10 uM after 72 hrs by MTT assay relative to control; assay type: functional; conditions: for inhibition of growth at 10 µM: read-out: GI; in short: as §1
A549 [3] = test: Antiproliferative activity against human A549 cells assessed as growth inhibition at 10 uM after 72 hrs by MTT assay relative to control; assay type: functional; conditions: for inhibition of growth at 10 µM: read-out: GI; in short: as §1
A549 [4] = test: Antiproliferative activity against human A549 cells assessed as growth inhibition at 1 uM after 72 hrs by MTT assay relative to control; assay type: functional; conditions: for inhibition of growth at 1 µM: read-out: GI; in short: as §1
L02 = test: Cytotoxicity against human L02 cells assessed as reduction in cell viability after 72 hrs by MTT assay; assay type: cell-based
In short: (§2)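 MTT viability assay. Cancer lines seeded at 3000–6000 cells/well and L02 at 7000 cells/well, cultured overnight, then exposed to a full dose range for 72 h. MTT (0.5 mg/mL) added for 4 h, supernatant removed, formazan dissolved in DMSO, absorbance read at 570 nm. IC50 taken as the mean of three independent experiments. Cells grown in DMEM + 10% FBS, 37 °C, 5% CO2.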

SH-SY5Y = test: Antiproliferative activity against human SHSY-5Y cells assessed as growth inhibition after 72 hrs by MTT assay; assay type: functional, cell-based; in short: as §2
A-375 = test: Antiproliferative activity against human A375 cells assessed as growth inhibition after 72 hrs by MTT assay; assay type: functional, cell-based; in short: as §2
PC-3 = test: Antiproliferative activity against human PC3 cells assessed as growth inhibition after 72 hrs by MTT assay; assay type: functional, cell-based; in short: as §2
HCT-116 = test: Antiproliferative activity against human HCT-116 cells assessed as growth inhibition after 72 hrs by MTT assay; assay type: functional, cell-based; in short: as §2
MCF7 [5] = test: Antiproliferative activity against human MCF7 cells assessed as growth inhibition after 72 hrs by MTT assay; assay type: functional, cell-based; in short: as §2
A549 [6] = test: Antiproliferative activity against human A549 cells assessed as growth inhibition after 72 hrs by MTT assay; assay type: functional, cell-based; in short: as §2
[7] = Inhibition of PDK (unknown origin) using RYHGHSMSDP as substrate after 30 mins by Kinase-Glo luminescent assay; set-up: species or system Homo sapiens
[8] = Homo sapiens, L02, 72 h, read-out: IC50
[9] = Homo sapiens, SH-SY5Y, 72 h, read-out: IC50
[10] = Homo sapiens, A-375, 72 h, read-out: IC50
[11] = Homo sapiens, PC-3, 72 h, read-out: IC50
[12] = Homo sapiens, HCT-116, 72 h, read-out: IC50
[13] = Homo sapiens, MCF7, 72 h, read-out: IC50
[14] = Homo sapiens, A549, 72 h, read-out: IC50

SMILES	inhibition (Homo sapiens)	inhibition of growth at 1 µM (MCF7 [1])	inhibition of growth at 10 µM (MCF7 [2])	inhibition of growth at 10 µM (A549 [3])	inhibition of growth at 1 µM (A549 [4])	other results
O=C(c1ccc(-c2ccc(F)cc2)c([N+](=O)[O-])c1)C(Cl)Cl	12.1%	30.8%	91.6%	95.3%	44.7%	–
O=C(c1ccc(-c2ccc(OC(F)(F)F)cc2)c([N+](=O)[O-])c1)C(Cl)Cl	21.4%	24.7%	97.8%	93.6%	36.3%	–
O=C([O-])C(Cl)Cl.[Na+] [SODIUM DICHLOROACETATE]	–	–	–	–	–	IC50 (L02; [8]): 21700 µM; IC50 (SH-SY5Y; [9]): 17400 µM; IC50 (A-375; [10]): 20100 µM; IC50 (PC-3; [11]): 15700 µM; IC50 (HCT-116; [12]): 9800 µM; IC50 (MCF7 [5]; [13]): 13400 µM; IC50 (A549 [6]; [14]): 19500 µM
O=C(c1ccc(-n2ccnc2)c([N+](=O)[O-])c1)C(Cl)Cl	20.5%	24.2%	90.5%	96.6%	30.5%	–
CC(C)(O)c1ccc(Nc2ccc(C(=O)C(Cl)Cl)cc2[N+](=O)[O-])cc1	48.8%	33.9%	92.8%	96.3%	37.9%	IC50 (L02; [8]): 7.8 µM; IC50 (SH-SY5Y; [9]): 2.3 µM; IC50 (A-375; [10]): 1.8 µM; IC50 (PC-3; [11]): 2.34 µM; IC50 (HCT-116; [12]): 1.5 µM; IC50 (MCF7 [5]; [13]): 2.98 µM; EC50 [7]: 1.49 µM; IC50 (A549 [6]; [14]): 3.1 µM
CCOc1ccc(Nc2ccc(C(=O)C(Cl)Cl)cc2[N+](=O)[O-])cc1	68.7%	18.8%	93.8%	97.4%	52.9%	–
O=C(c1ccc(N2CCNCC2)c([N+](=O)[O-])c1)C(Cl)Cl	48.6%	–	57%	93.1%	22.6%	growth inhibition (GI) (MCF7 [1]): inactive
CN(C)c1ccc(Nc2ccc(C(=O)C(Cl)Cl)cc2[N+](=O)[O-])cc1	88.2%	31.6%	93.2%	98.6%	75%	–
CC(C)c1ccc(Oc2ccc(C(=O)C(Cl)Cl)cc2[N+](=O)[O-])cc1	39.4%	28.7%	85.7%	90.7%	12.5%	–
Cc1ccc(-c2ccc(C(=O)C(Cl)Cl)cc2[N+](=O)[O-])cc1	5.9%	26.4%	89.1%	96%	13.8%	–
COc1ccc(Nc2ccc(C(=O)C(Cl)Cl)cc2[N+](=O)[O-])cc1OC	66.4%	24.2%	90.5%	96.6%	40.5%	–
O=C(c1ccc(-n2ccnc2[N+](=O)[O-])c([N+](=O)[O-])c1)C(Cl)Cl	8.1%	–	21.4%	80.9%	–	growth inhibition (GI) (MCF7 [1]): inactive; growth inhibition (GI) (A549 [4]): inactive
CC(C)c1ccc(Nc2ccc(C(=O)C(Cl)Cl)cc2[N+](=O)[O-])cc1	80%	38.6%	94%	97%	75.2%	IC50 (L02; [8]): 1.5 µM; IC50 (SH-SY5Y; [9]): 1 µM; IC50 (A-375; [10]): 0.9 µM; IC50 (PC-3; [11]): 0.38 µM; IC50 (HCT-116; [12]): 0.7 µM; IC50 (MCF7 [5]; [13]): 1.21 µM; EC50 [7]: 0.34 µM; IC50 (A549 [6]; [14]): 0.33 µM
O=C(c1ccc(-c2ccsc2)c([N+](=O)[O-])c1)C(Cl)Cl	26.5%	7.5%	43.5%	94.4%	14.4%	–
CC(C)c1ccc(Sc2ccc(C(=O)C(Cl)Cl)cc2[N+](=O)[O-])cc1	19.5%	18.9%	79.8%	76.3%	12.9%	–
CN(C)C(=O)c1ccc(S(=O)(=O)c2ccc(NC(=O)[C@@](C)(O)C(F)(F)F)c(Cl)c2)cc1	98.7%	–	–	–	–	growth inhibition (GI) (MCF7 [1]): inactive; IC50 (L02; l02): Not Active; IC50 (SH-SY5Y; sh-sy5y): Not Active; IC50 (A-375; a-375): Not Active; IC50 (PC-3; pc-3): Not Active; IC50 (HCT-116; hct-116): Not Active; growth inhibition (GI) (MCF7 [2]): inactive; IC50 (MCF7 [5]; mcf7): Not Active; EC50 [7]: 0.053 µM; growth inhibition (GI) (A549 [3]): inactive; growth inhibition (GI) (A549 [4]): inactive; IC50 (A549 [6]; a549): Not Active
COc1cccc2c1C(=O)c1c(O)c3c(c(O)c1C2=O)C[C@@](O)(C(=O)CO)C[C@@H]3O[C@H]1C[C@H](N)[C@H](O)[C@H](C)O1 [DOXORUBICIN]	–	59.8%	97.5%	98.5%	81.2%	–
O=C(c1ccc(-c2ccccc2)c([N+](=O)[O-])c1)C(Cl)Cl	25.6%	15.8%	56.2%	92.6%	8.9%	–
O=C(c1ccc(-n2cncn2)c([N+](=O)[O-])c1)C(Cl)Cl	17.4%	–	11.9%	58.9%	–	growth inhibition (GI) (MCF7 [1]): inactive; growth inhibition (GI) (A549 [4]): inactive
CC(C)(C)c1ccc(Nc2ccc(C(=O)C(Cl)Cl)cc2[N+](=O)[O-])cc1	65.8%	41.2%	96.4%	93.2%	48.8%	IC50 (L02; [8]): 5.9 µM; IC50 (SH-SY5Y; [9]): 1.1 µM; IC50 (A-375; [10]): 0.9 µM; IC50 (PC-3; [11]): 0.47 µM; IC50 (HCT-116; [12]): 0.5 µM; IC50 (MCF7 [5]; [13]): 1.9 µM; EC50 [7]: 0.55 µM; IC50 (A549 [6]; [14]): 1.2 µM

More lines, main results first:

inhibition (Homo sapiens)	SMILES	inhibition of growth at 1 µM (MCF7 [1])	inhibition of growth at 10 µM (MCF7 [2])	inhibition of growth at 10 µM (A549 [3])	inhibition of growth at 1 µM (A549 [4])	other results
60.7%	O=C(c1ccc(Nc2ccccc2)c([N+](=O)[O-])c1)C(Cl)Cl	26.3%	97.1%	97.4%	46.1%	–
36.9%	O=C(c1ccc(N2CCOCC2)c([N+](=O)[O-])c1)C(Cl)Cl	18.9%	90.4%	95.6%	10.1%	–
55.7%	COc1ccc(Nc2ccc(C(=O)C(Cl)Cl)cc2[N+](=O)[O-])cc1	29.2%	95.9%	97.7%	45%	–
50.1%	O=C(c1ccc(Nc2ccc(F)cc2)c([N+](=O)[O-])c1)C(Cl)Cl	17.9%	97.8%	98.9%	23.2%	–
17.5%	O=C(c1ccc(NC2CC2)c([N+](=O)[O-])c1)C(Cl)Cl	25.7%	96%	95.7%	21.6%	–
40.2%	O=C(c1ccc(N2CCCCC2)c([N+](=O)[O-])c1)C(Cl)Cl	22.4%	95.8%	97.1%	38.9%	–
64.4%	Cc1ccc(Nc2ccc(C(=O)C(Cl)Cl)cc2[N+](=O)[O-])cc1	12.1%	88.9%	97.3%	48.1%	–
32.4%	O=C(c1ccc(N2CCCC2)c([N+](=O)[O-])c1)C(Cl)Cl	23%	94.6%	97.3%	30.6%	–
17.3%	O=C(c1ccc(C2CC2)c([N+](=O)[O-])c1)C(Cl)Cl	31.3%	87.8%	95.9%	40.1%	–
